According to ChEMBL document CHEMBL4831494, “Synthesis and evaluation of FAK inhibitors with a 5-fluoro-7H-pyrrolo[2,3-d]pyrimidine scaffold as anti-hepatocellular carcinoma agents” (Eur J Med Chem, 2021):

What was measured:
SMMC-7721 [1] = experiment: cells; conditions: Homo sapiens, SMMC-7721, 48 h
cells = conditions: Homo sapiens, YY-8103, 48 h
Focal adhesion kinase 1 = Focal adhesion kinase 1 (Homo sapiens, UniProt Q05397); experiment: Inhibition of FAK (unknown origin) using Poly(Glu,Tyr) and ATP as substrate measured after 40 mins by Kinase-Glo Plus luminescence assay
Sequence of Focal adhesion kinase 1 (Q05397 whole entry): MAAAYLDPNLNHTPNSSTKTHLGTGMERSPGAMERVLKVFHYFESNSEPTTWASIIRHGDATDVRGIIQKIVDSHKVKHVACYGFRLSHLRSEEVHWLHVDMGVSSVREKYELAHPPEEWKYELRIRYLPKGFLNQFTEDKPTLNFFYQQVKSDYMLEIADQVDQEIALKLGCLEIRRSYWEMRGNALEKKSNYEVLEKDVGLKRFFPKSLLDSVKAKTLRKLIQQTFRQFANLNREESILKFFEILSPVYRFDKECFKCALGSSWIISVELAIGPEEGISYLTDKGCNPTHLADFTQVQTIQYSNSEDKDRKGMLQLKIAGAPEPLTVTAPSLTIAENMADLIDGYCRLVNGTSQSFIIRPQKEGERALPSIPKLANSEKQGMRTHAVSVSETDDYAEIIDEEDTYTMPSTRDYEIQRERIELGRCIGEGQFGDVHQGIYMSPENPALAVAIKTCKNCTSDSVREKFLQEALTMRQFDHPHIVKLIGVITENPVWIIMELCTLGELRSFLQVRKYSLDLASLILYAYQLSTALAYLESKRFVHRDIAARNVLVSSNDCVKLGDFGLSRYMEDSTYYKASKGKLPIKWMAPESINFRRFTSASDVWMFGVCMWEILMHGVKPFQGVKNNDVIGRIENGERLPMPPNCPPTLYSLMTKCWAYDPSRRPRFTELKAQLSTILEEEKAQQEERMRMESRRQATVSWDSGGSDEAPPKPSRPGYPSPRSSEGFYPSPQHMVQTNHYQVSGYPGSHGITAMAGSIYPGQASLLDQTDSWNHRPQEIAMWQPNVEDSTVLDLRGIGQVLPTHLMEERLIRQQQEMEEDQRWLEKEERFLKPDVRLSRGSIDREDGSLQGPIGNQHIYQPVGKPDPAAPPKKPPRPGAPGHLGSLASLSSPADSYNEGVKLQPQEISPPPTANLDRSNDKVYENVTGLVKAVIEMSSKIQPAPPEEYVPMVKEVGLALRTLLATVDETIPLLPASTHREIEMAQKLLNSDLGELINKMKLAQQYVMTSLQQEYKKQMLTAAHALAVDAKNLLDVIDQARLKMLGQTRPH

SMMC-7721 [2] = experiment: Antitumor activity against human […] cells xenografted in BALB/c nude mouse assessed as tumor size at 30 mg/kg, ip administered for 19 days (reference value: 600.8 mm3); assay type: functional; conditions: time 19 day
How it was run: (§1)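 Male BALB/c nude mice, six weeks old, inoculated s.c. with 1.0 × 10⁷ SMMC7721 cells. Dosing began at mean tumour 25e35 mm³; five randomized groups, n = 8. Solvent DMSO/propylene glycol/PBS 2:5:3 (vehicle 1.0 mL/kg), all given i.p. every 3 days. Tumour size (calipers) and body weight taken before each dose. V = length × width²/2. TGI = [1 − (T−T₀)/(C−C₀)] × 100.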

[3] = Toxicity in BALB/c nude mouse assessed as animal's mortality at 30 mg/kg, ip measured on day 11; assay type: organism-based; conditions: in vivo, 264 h, time 11 day
How it was run: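 Six-week-old male BALB/c nude mice bearing subcutaneous SMMC7721 xenografts (1.0 × 10⁷ cells); dosing started at mean tumor 25-35 mm³, n = 8 per group. Ip every 3 days in DMSO/propylene glycol/PBS (2:5:3); vehicle 1.0 mL/kg as negative control. Body weight weighed and deaths recorded every 3 days before each dose, through day 19.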

[4] = Toxicity in BALB/c nude mouse assessed as effect on body weight at 30 mg/kg, ip administered for 19 days; assay type: organism-based; conditions: in vivo, 456 h, time 19 day
How it was run: as §1

SMMC-7721 [5] = experiment: Antitumor activity against human […] cells xenografted in BALB/c nude mouse assessed as tumor growth inhibition at 30 mg/kg, ip administered for 19 days; assay type: functional; conditions: SMMC-7721, ip, 456 h, time 19 day, read-out: TGI
How it was run: as §1

Row | IC50 (SMMC-7721 [1]) [µM] | IC50 (cells) [µM] | IC50 (Focal adhesion kinase 1) [µM] | Structure (SMILES) | Activity (SMMC-7721 [2]) [mm3] | Activity [3] | Activity [4] | inhibition in vivo at 30 mg/kg (SMMC-7721 [5]) [%]
1 | 52.8 | 13.6 | 0.055 | CN(c1ncccc1CNc1nc(Nc2ccc3c(c2)CC(=O)N3)nc2[nH]ccc12)S(C)(=O)=O | – | – | – | –
2 | 21.9 | 13.2 | 0.021 | CN(c1ncccc1CNc1nc(Nc2ccc3c(c2)CC(=O)N3)nc2[nH]cc(Cl)c12)S(C)(=O)=O | – | – | – | –
3 | > 100 | > 100 | 0.032 | CN(c1ncccc1CNc1nc(Nc2ccccc2)nc2[nH]cc(F)c12)S(C)(=O)=O | – | – | – | –
4 | > 100 | 82.5 | 0.041 | CN(c1ncccc1CNc1nc(Nc2ccc(F)c(Cl)c2)nc2[nH]cc(F)c12)S(C)(=O)=O | – | – | – | –
5 | > 100 | > 100 | 0.325 | CN(c1ncccc1CNc1nc(Nc2ccc3c(c2)CC(=O)N3)nc2[nH]cc(C#N)c12)S(C)(=O)=O | – | – | – | –

Second part, the compound before the results:

Row | Structure (SMILES) | IC50 (SMMC-7721 [1]) [µM] | IC50 (cells) [µM] | IC50 (Focal adhesion kinase 1) [µM] | Activity (SMMC-7721 [2]) [mm3] | Activity [3] | Activity [4] | inhibition in vivo at 30 mg/kg (SMMC-7721 [5]) [%]
6 | COc1ccc(Nc2nc(NCc3cccnc3N(C)S(C)(=O)=O)c3c(F)c[nH]c3n2)cc1OC | 54.8 | 18.2 | 0.015 | – | – | – | –
7 | CN1CCN(c2ccc(Nc3nc(NCc4cccnc4N(C)S(C)(=O)=O)c4c(F)c[nH]c4n3)cc2)CC1 | 13.9 | 2.39 | 0.013 | – | – | – | –
8 | CN(c1ncccc1CNc1nc(Nc2ccc(F)cc2)nc2[nH]cc(F)c12)S(C)(=O)=O | 27.9 | > 100 | 0.038 | – | – | – | –
9 | CNC(=O)c1ccccc1Nc1nc(Nc2ccc3c(c2)CC(=O)N3)nc2[nH]cc(F)c12 | 10 | 4.69 | 0.022 | – | – | – | –
10 | CN(c1ncccc1CNc1nc(Nc2ccc3c(c2)CC(=O)N3)nc2[nH]ncc12)S(C)(=O)=O | – | – | 0.206 | – | – | – | –
11 | CC(=O)Nc1cccc(Nc2nc(NCc3cccnc3N(C)S(C)(=O)=O)c3c(F)c[nH]c3n2)c1 | 16 | 14.4 | 0.021 | – | – | – | –
12 | CNC(=O)c1cc(Oc2ccc(NC(=O)Nc3ccc(Cl)c(C(F)(F)F)c3)cc2)ccn1 [SORAFENIB] | – | – | – | 343.4 | Non-Toxic | Non-Toxic | 45.1
13 | CN(c1ncccc1CNc1nc(Nc2cccc(CN)c2)nc2[nH]cc(F)c12)S(C)(=O)=O | > 100 | > 100 | 2.1 | – | – | – | –
